≈ marks a conversion by molar mass, not a printed value. Calls of active or inactive are those of the source. No cut-off for these calls is given here.
Experiments:
[1] = system: Trypanosoma brucei rhodesiense; experiment: 50% antitrypanosomal activity against Trypanosoma rhodesiense; format: functional, organism-based
Summary of the method: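 T. brucei rhodesiense grown axenically in culture medium supplemented with horse serum. IC50 in µg/mL.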

[2] = system: Trypanosoma cruzi; experiment: 50% antitrypanosomal activity against Trypanosoma cruzi; format: functional, organism-based
Summary of the method: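 Tulahuen strain of T. cruzi expressing E. coli β-galactosidase, grown as intracellular amastigotes in mammalian fibroblasts with drug for 5 days. Viability read colorimetrically from β-galactosidase turnover of chlorophenol red β-D-galactopyranoside, quantified on an ELISA reader. IC50 in µg/mL.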

[3] = system: Plasmodium falciparum; experiment: Antiplasmodial activity against Plasmodium falciparum NF54; format: functional, organism-based
Summary of the method: (§1)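 P. falciparum (NF54 chloroquine-sensitive, K1 chloroquine-resistant) cultured in vitro in human A+ erythrocytes with Albumax. Readout is inhibition of parasite-specific [3H]hypoxanthine incorporation. IC50 in µg/mL taken from logarithmic dose–response curves.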

[4] = system: Plasmodium falciparum; experiment: Antiplasmodial activity against Plasmodium falciparum K1; format: functional, organism-based; summary of the method: as §1
[5] = system: L6; experiment: Cytotoxic effect in rat skeletal muscle myoblast L6 cells; format: functional, cell-based
Summary of the method: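 Rat L6 skeletal muscle myoblast cells. IC50 in µg/mL.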

[6] = target: Tyrosine-protein kinase Lck (Homo sapiens) (UniProt P06239); experiment: Inhibition of p56 Lck tyrosine kinase at 200 ug/mL (inactive)
Sequence of Tyrosine-protein kinase Lck (Homo sapiens) (P06239 2-509 limits assumed): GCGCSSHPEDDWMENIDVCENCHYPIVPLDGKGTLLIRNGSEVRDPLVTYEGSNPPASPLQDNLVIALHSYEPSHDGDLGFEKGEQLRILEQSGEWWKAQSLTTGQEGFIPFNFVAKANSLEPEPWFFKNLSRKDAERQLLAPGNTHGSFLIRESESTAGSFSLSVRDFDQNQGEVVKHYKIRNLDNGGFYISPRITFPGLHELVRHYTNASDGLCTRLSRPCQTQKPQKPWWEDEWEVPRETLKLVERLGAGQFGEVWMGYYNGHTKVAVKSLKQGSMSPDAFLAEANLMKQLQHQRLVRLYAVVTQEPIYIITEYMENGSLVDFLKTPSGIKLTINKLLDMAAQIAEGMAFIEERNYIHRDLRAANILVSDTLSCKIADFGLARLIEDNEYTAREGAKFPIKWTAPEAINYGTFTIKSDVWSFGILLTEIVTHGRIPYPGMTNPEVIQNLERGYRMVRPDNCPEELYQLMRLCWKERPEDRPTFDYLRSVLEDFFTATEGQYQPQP

[7] = system: Aspergillus pseudoglaucus; experiment: Zone of inhibition from the edge of a circular filter disk impregnated with test substance, against Eurotium repens (antifungal activity); NA means inactive.; format: functional, organism-based
Summary of the method: (§2)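 Agar diffusion assay. Filter disks loaded with 0.02 mg sample each. Zone of inhibition measured in mm from the disk edge against the fungi Eurotium repens or Ustilago violacea (Microbotryum violaceum).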

[8] = system: Microbotryum violaceum; experiment: Zone of inhibition from the edge of a circular filter disk impregnated with test substance, against Ustilago violacea (antifungal activity); NA means inactive.; format: functional, organism-based; summary of the method: as §2
[9] = Trypanosoma brucei, read-out: IC50
[10] = Trypanosoma cruzi, read-out: IC50
[11] = Plasmodium falciparum, read-out: IC50

Structure (SMILES) | IC50 [1, 9] [µg/mL] | IC50 [2, 10] [µg/mL] | IC50 [3, 11] [µg/mL] | IC50 [4, 11] [µg/mL] | IC50 [5] [µg/mL] | further results
Nc1nc(N)nc(Nc2ccc([As]3SCC(CO)S3)cc2)n1 (stereo unspecified) [MELARSOPROL] | 0.0026 | 0.6 | – | – | – | –
CCCCC/C=C/C(=O)O[C@H]1C[C@@H]2[C@H](CCCCC(O)CCC)CCC[C@@H]2N[C@H]1C (stereo partly specified) [LEPADIN F] | 0.23 (≈ 0.545 µM) | 2.6 (≈ 6.17 µM) | 0.3 (≈ 0.711 µM) | 0.2 (≈ 0.474 µM) | 18.3 (≈ 43.4 µM) | –
CCCCC/C=C/C(=O)O[C@H]1C[C@@H]2[C@H](CCCCC(O)CCC)CCC[C@@H]2N[C@@H]1C (stereo partly specified) [LEPADIN E] | 0.38 (≈ 0.901 µM) | 2.2 (≈ 5.22 µM) | 0.9 (≈ 2.13 µM) | 0.4 (≈ 0.949 µM) | 16.2 (≈ 38.4 µM) | –
CCCC(O)CCCC[C@@H]1CCC[C@@H]2N[C@H](C)[C@@H](O)C[C@H]12 (stereo in doubt; 2) [listing 1 of 2 here] | – | – | – | – | – | NA [6]: inactive; NA [7]: inactive; NA [8]: inactive
C[C@@H]1CC[C@H]2[C@@H](C)C(=O)O[C@@H]3O[C@@]4(C)CC[C@@H]1[C@]32OO4 [ARTEMISININ] | – | – | 0.003 (≈ 0.0106 µM) | 0.001 (≈ 0.00354 µM) | – | –
CCCC(O)CCCC[C@@H]1CCC[C@@H]2N[C@H](C)[C@@H](O)C[C@H]12 (stereo in doubt; 1) [listing 1 of 2 here] | – | – | – | – | – | NA [6]: inactive
CCCC(O)CCCC[C@@H]1CCC[C@@H]2N[C@H](C)[C@@H](O)C[C@H]12 (stereo in doubt; 2) [listing 2 of 2 here] | – | – | – | – | > 30 | IC50 [3]: 10 µg/mL (≈ 33.6 µM); IC50 [1]: 1.97 µg/mL (≈ 6.62 µM); IC50 [2]: 37.3 µg/mL (≈ 125 µM); IC50 [4]: 4 µg/mL (≈ 13.4 µM)
CCCC(O)CCCC[C@@H]1CCC[C@@H]2N[C@H](C)[C@@H](O)C[C@H]12 (stereo in doubt; 1) [listing 2 of 2 here] | – | 37.2 (≈ 125 µM) | 10 (≈ 33.6 µM) | 6.1 (≈ 20.5 µM) | > 30 | IC50 [1]: 5.6 µg/mL (≈ 18.8 µM)
CCCCC/C=C/C(=O)O[C@H]1C[C@@H]2[C@H](CCCCC(O)CCC)CCC[C@@H]2N(C(=O)c2ccc(Br)cc2)[C@@H]1C (stereo partly specified) | 36.9 (≈ 60.9 µM) | – | 0.4 (≈ 0.662 µM) | 0.5 (≈ 0.827 µM) | – | –

Reference: ChEMBL document CHEMBL1135503, “Lepadins D-F: antiplasmodial and antitrypanosomal decahydroquinoline derivatives from the tropical marine tunicate Didemnum sp” (J Med Chem, 2002)
